Results from ChEMBL document CHEMBL5705885, “CYT387, a selective JAK1/JAK2 inhibitor: in vitro assessment of kinase selectivity and preclinical studies using cell lines and primary cells from polycythemia vera patients” (Leukemia, 2009).

Columns and labels:
Aurora kinase B [1] = biological target: T1, Aurora kinase B (Homo sapiens, UniProt Q96GD4); details: dose 100.0 nM
[2] = biological target: RAF proto-oncogene serine/threonine-protein kinase (Homo sapiens, UniProt P04049, Y340D); test: Inhibition of RAF1 Y340D (unknown origin)
[3] = biological target: Tyrosine-protein kinase JAK2 (Homo sapiens) (UniProt O60674); details: dose 100.0 nM
Chain of Tyrosine-protein kinase JAK2 (Homo sapiens) (O60674 whole entry): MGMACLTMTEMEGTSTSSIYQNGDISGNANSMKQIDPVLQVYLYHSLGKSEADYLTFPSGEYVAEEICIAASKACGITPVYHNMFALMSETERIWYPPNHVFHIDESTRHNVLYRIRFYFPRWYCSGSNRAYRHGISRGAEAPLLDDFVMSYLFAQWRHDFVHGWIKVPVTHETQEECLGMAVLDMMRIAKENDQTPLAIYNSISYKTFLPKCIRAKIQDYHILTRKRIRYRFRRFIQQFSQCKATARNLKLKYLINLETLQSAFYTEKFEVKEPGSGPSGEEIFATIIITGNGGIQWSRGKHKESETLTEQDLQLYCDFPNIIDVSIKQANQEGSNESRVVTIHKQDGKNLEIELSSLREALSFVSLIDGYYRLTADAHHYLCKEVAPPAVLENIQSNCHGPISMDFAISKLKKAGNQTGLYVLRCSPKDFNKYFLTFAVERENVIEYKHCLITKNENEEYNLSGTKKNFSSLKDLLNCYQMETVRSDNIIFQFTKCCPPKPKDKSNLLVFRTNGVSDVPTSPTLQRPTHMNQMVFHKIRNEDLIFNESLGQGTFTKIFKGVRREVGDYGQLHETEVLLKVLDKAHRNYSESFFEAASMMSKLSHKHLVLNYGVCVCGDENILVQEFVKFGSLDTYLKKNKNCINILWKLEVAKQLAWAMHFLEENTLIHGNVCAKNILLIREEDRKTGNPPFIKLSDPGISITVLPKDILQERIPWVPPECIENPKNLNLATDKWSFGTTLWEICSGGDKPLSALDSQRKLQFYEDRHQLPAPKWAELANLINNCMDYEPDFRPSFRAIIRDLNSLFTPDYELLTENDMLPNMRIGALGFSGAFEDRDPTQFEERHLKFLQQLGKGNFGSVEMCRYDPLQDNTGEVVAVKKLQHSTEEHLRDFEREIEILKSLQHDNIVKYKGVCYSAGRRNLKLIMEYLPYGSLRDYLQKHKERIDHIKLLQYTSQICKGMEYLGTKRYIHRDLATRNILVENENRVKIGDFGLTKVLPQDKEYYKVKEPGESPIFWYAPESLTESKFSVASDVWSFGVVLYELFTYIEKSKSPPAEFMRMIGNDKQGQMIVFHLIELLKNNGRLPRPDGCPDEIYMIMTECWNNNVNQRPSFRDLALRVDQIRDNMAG

[4] = biological target: T2, Ribosomal protein S6 kinase beta-1 (Homo sapiens, UniProt P23443); test: Inhibition of RPS6KB1 (unknown origin)
Target sequence in this assay (P23443 whole entry): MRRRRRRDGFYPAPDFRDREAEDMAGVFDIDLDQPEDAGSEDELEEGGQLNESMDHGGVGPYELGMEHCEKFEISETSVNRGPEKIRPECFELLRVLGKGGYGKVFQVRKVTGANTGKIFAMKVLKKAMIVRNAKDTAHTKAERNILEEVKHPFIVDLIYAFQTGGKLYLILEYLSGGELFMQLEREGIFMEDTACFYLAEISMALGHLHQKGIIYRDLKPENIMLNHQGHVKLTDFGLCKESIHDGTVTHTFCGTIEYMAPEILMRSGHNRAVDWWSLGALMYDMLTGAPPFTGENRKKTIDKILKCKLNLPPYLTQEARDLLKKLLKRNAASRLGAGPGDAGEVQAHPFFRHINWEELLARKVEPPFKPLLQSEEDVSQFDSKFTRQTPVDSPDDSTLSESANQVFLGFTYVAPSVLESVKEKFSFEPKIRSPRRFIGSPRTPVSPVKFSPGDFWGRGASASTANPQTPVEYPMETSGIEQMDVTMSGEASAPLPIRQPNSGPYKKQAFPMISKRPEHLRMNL

[5] = biological target: Serine/threonine-protein kinase B-raf (Homo sapiens, UniProt P15056); details: dose 100.0 nM
[6] = biological target: Death-associated protein kinase 3 (Homo sapiens, UniProt O43293); test: Inhibition of DAPK3 (unknown origin)
Chain of Death-associated protein kinase 3 (O43293 whole entry): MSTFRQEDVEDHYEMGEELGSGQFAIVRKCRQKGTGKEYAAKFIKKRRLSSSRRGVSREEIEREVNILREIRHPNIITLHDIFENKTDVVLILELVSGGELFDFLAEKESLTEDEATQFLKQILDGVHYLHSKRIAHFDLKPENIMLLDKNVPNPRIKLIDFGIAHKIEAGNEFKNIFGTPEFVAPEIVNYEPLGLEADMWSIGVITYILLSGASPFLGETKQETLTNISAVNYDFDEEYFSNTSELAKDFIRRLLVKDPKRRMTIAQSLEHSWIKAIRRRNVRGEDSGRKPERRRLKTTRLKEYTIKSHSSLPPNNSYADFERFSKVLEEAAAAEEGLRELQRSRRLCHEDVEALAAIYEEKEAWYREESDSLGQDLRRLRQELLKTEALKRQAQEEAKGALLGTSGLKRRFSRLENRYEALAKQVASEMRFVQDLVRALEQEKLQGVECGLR

[7] = biological target: Macrophage colony-stimulating factor 1 receptor (Homo sapiens, UniProt P07333); test: Inhibition of CSF1R (unknown origin)
[8] = biological target: High affinity nerve growth factor receptor (Homo sapiens, UniProt P04629); details: dose 100.0 nM
[9] = biological target: Ribosomal protein S6 kinase alpha-5 (Homo sapiens, UniProt O75582); test: Inhibition of RPS6KA5 (unknown origin)
Chain of Ribosomal protein S6 kinase alpha-5 (O75582 whole entry): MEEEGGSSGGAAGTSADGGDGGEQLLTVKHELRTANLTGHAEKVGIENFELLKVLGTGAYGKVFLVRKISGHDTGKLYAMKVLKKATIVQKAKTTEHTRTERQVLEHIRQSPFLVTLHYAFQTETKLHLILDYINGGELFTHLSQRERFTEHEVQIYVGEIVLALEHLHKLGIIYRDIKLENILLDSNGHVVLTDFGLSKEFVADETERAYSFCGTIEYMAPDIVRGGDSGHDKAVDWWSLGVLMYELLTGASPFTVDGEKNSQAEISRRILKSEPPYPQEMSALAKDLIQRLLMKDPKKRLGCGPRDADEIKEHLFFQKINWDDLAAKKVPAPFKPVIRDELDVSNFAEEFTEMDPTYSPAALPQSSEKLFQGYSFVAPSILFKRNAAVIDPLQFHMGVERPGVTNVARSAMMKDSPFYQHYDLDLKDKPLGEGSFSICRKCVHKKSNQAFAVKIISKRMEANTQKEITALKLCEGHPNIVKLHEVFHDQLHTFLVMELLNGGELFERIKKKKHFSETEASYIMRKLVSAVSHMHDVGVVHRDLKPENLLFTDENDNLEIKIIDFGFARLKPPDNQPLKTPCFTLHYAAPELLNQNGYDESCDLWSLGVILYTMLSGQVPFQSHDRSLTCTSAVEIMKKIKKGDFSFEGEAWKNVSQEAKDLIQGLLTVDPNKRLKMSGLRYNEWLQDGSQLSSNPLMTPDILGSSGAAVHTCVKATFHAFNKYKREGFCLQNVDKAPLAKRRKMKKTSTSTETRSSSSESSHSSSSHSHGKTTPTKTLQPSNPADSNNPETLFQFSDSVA

[10] = biological target: Serine/threonine-protein kinase Nek9 (Homo sapiens, UniProt Q8TD19); test: Inhibition of NEK9 (unknown origin)
[11] = biological target: G protein-coupled receptor kinase 3 (Homo sapiens, UniProt P35626); test: Inhibition of ADRBK2 (unknown origin)
[12] = biological target: Serine/threonine-protein kinase PLK3 (Homo sapiens, UniProt Q9H4B4); test: Inhibition of PLK3 (unknown origin)
[13] = biological target: Dual specificity tyrosine-phosphorylation-regulated kinase 3 (Homo sapiens, UniProt O43781); test: Inhibition of DYRK3 (unknown origin)
[14] = biological target: Calcium/calmodulin-dependent protein kinase type IV (Homo sapiens, UniProt Q16566); test: Inhibition of CAMK4 (unknown origin)
Chain of Calcium/calmodulin-dependent protein kinase type IV (Q16566 whole entry): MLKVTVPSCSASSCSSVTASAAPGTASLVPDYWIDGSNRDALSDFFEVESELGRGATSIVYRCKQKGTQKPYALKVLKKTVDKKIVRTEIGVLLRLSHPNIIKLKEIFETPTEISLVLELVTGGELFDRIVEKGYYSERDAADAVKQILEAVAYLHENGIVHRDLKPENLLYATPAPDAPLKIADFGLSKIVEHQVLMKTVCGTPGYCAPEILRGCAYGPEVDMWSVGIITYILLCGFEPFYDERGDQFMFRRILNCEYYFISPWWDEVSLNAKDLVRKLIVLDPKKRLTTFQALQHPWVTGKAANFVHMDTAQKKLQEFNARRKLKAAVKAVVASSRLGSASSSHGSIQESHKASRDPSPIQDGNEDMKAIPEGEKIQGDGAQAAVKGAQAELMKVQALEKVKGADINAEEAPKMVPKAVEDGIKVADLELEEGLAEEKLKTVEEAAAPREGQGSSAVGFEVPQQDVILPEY

[15] = biological target: Homeodomain-interacting protein kinase 4 (Homo sapiens, UniProt Q8NE63); test: Inhibition of HIPK4 (unknown origin)
[16] = biological target: Serine/threonine-protein kinase pim-1 (Homo sapiens, UniProt P11309); test: Inhibition of PIM1 (unknown origin)
[17] = biological target: Serine/threonine-protein kinase Nek6 (Homo sapiens, UniProt Q9HC98); test: Inhibition of NEK6 (unknown origin)
Aurora kinase B [18] = biological target: T1, Aurora kinase B; test: Inhibition of AURKB (unknown origin)
[19] = biological target: Serine/threonine-protein kinase BRSK1 (Homo sapiens, UniProt Q8TDC3); test: Inhibition of BRSK1 (unknown origin)
[20] = biological target: AMP-activated protein kinase (AMPK) alpha-1/beta-1/gamma-1 (Homo sapiens, UniProt P54619+Q13131+Q9Y478); test: Inhibition of AMPK alpha1/beta1/gamma1 (unknown origin); type: protein-complex assay
[21] = biological target: T2, Ribosomal protein S6 kinase beta-1; details: dose 100.0 nM
Target sequence in this assay (P23443 whole entry, looked up): as the sequence (P23443 whole entry) above

[22] = biological target: Platelet-derived growth factor receptor beta (Homo sapiens, UniProt P09619); test: Inhibition of PDGFRB (unknown origin)
[23] = biological target: Serine/threonine-protein kinase D2 (Homo sapiens) (UniProt Q9BZL6); details: dose 100.0 nM
[24] = biological target: Protein kinase C alpha type (Homo sapiens, UniProt P17252); test: Inhibition of PRKCA (unknown origin)
[25] = biological target: Serine/threonine-protein kinase PAK 4 (Homo sapiens, UniProt O96013); test: Inhibition of PAK4 (unknown origin)
CMK = test: Antiproliferative activity against human CMK cells harboring JAK3A572V mutant measured after 72 hrs by Alamar blue staining based analysis; type: functional, cell-based
Procedure, shortened: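 Cells were exposed for 72 h at 37 °C under 5% CO2 to compound made up as DMSO stock and diluted in culture medium. Proliferation was then read by Alamar Blue.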

[26] = biological target: Mitogen-activated protein kinase kinase kinase kinase 2 (Homo sapiens, UniProt Q12851); test: Inhibition of MAP4K2 (unknown origin)
Chain of Mitogen-activated protein kinase kinase kinase kinase 2 (Q12851 whole entry): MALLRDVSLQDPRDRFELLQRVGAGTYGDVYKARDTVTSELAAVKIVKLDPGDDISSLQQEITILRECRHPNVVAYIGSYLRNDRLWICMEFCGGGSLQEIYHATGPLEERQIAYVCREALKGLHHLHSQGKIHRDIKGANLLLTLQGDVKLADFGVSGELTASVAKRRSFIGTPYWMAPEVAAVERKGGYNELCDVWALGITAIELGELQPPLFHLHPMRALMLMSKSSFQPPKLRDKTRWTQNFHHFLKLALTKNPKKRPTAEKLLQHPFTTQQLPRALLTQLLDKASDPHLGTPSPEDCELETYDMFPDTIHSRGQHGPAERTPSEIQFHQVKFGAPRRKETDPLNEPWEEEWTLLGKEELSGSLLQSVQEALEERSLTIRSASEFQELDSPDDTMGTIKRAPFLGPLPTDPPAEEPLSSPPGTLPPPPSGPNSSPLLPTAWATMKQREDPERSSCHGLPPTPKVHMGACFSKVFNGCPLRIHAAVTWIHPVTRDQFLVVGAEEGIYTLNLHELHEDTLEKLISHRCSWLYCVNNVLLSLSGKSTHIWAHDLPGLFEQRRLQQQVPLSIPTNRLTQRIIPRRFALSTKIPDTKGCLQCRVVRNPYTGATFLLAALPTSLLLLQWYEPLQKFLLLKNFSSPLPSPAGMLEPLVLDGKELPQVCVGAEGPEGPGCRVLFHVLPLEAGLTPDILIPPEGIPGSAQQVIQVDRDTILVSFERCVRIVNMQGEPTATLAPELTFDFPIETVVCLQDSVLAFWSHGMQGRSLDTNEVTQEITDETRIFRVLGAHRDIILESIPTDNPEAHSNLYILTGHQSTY

[27] = biological target: Leukocyte tyrosine kinase receptor (Homo sapiens, UniProt P29376); test: Inhibition of LTK (unknown origin)
[28] = biological target: ALK tyrosine kinase receptor (Homo sapiens, UniProt Q9UM73); test: Inhibition of ALK (unknown origin)
[29] = biological target: cAMP-dependent protein kinase catalytic subunit alpha (Homo sapiens, UniProt P17612); test: Inhibition of PRKACA (unknown origin)
[30] = biological target: Mitogen-activated protein kinase 8 (Homo sapiens) (UniProt P45983); details: dose 100.0 nM
[31] = biological target: AMP-activated protein kinase (AMPK) alpha-1/beta-1/gamma-1 (Homo sapiens) (UniProt P54619+Q9Y478+Q13131); details: dose 100.0 nM
[32] = biological target: Signal transducer and activator of transcription 5A (Homo sapiens) (UniProt P42229); test: Inhibition of STAT5 phosphorylation in human HEL cells by Western blot analysis; type: cell-based; details: dose <= 1.0 µM
Procedure, shortened: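 HEL cells were starved overnight in RPMI with 1% FCS, then exposed to compound for 2 h at 37 °C. Cells were lysed in RIPA buffer (50 mM HEPES pH 7.4, 150 mM NaCl, 1% Triton X-100, deoxycholate, 0.1% SDS) with protease and phosphatase inhibitors. Protein was quantified by Bradford assay and blots were developed by chemiluminescence. Membranes were stripped and reprobed for total STAT5.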

[33] = biological target: Tyrosine-protein kinase CSK (Homo sapiens, UniProt P41240); test: Inhibition of CSK (unknown origin)
[34] = biological target: Inhibitor of nuclear factor kappa-B kinase subunit beta (Homo sapiens) (UniProt O14920); details: dose 100.0 nM
[35] = biological target: Insulin-like growth factor 1 receptor (Homo sapiens, UniProt P08069); test: Inhibition of IGF1R (unknown origin)
[36] = biological target: Phosphorylase b kinase gamma catalytic chain, liver/testis isoform (Homo sapiens, UniProt P15735); test: Inhibition of PHKG2 (unknown origin)
Chain of Phosphorylase b kinase gamma catalytic chain, liver/testis isoform (P15735 whole entry, canonical isoform): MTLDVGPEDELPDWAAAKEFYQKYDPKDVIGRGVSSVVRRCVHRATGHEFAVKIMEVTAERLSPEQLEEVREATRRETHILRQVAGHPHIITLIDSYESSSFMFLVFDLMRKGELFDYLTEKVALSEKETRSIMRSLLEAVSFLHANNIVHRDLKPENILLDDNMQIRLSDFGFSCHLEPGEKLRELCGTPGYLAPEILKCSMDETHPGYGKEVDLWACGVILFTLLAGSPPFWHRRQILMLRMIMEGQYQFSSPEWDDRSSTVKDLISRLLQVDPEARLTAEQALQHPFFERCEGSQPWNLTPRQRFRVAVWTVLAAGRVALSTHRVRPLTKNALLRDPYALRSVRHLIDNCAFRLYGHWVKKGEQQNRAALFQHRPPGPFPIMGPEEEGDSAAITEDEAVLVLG

BaF3 = test: Antiproliferative activity against mouse BaF3 cells harboring TEL-JAK2 measured after 72 hrs by Alamar blue staining based analysis; type: functional, cell-based; details: BaF3, 72 h
Procedure, shortened: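 Murine Ba/F3 cells carrying TEL/JAK2 or TEL/JAK3 fusions, grown in DMEM with 10% fetal calf serum. Compound stocks in DMSO were diluted in culture medium. Proliferation was read by Alamar Blue after 72 h incubation at 37 °C under 5% CO2.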

[37] = biological target: Serine/threonine-protein kinase N1 (Homo sapiens, UniProt Q16512); test: Inhibition of PKN1 (unknown origin)

T1 sequence (Q96GD4 whole entry): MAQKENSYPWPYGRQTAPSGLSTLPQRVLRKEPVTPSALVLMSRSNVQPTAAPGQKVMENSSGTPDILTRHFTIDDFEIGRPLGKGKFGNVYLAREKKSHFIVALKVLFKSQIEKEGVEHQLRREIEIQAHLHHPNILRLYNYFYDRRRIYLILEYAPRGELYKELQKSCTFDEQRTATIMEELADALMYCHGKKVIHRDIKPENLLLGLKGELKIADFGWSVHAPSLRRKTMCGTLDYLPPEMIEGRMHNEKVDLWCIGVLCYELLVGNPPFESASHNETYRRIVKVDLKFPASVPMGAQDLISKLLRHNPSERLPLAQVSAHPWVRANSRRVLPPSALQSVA

`N#CCNC(=O)c1ccc(-c2ccnc(Nc3ccc(N4CCOCC4)cc3)n2)cc1` [MOMELOTINIB] was tested, and the inhibition (Aurora kinase B [1]) was < 50%, the IC50 [2] was < 1000 nM and the inhibition [3] was > 50%. For the same molecule, the IC50 [4] was < 1000 nM, the inhibition [5] was < 50% and the IC50 [6] was > 1000 nM. For the same molecule, the IC50 [7] was < 1000 nM, the inhibition [8] was < 50% and the IC50 [9] was > 1000 nM. The IC50 [10] was < 1000 nM, the IC50 [11] was > 1000 nM and the IC50 [12] was < 1000 nM. For the same molecule, the IC50 [13] was > 1000 nM, the IC50 [14] was > 1000 nM and the IC50 [15] was < 1000 nM. The IC50 [16] was > 1000 nM, the IC50 [17] was > 1000 nM and the IC50 (Aurora kinase B [18]) was < 1000 nM. For the same molecule, the IC50 [19] was < 1000 nM, the IC50 [20] was < 1000 nM and the inhibition [21] was < 50%. For the same molecule, the IC50 [22] was > 1000 nM, the inhibition [23] was < 50% and the IC50 [24] was > 1000 nM. The IC50 [25] was < 1000 nM, the IC50 (CMK) was 700 nM and the IC50 [26] was < 1000 nM. For the same molecule, the IC50 [27] was > 1000 nM, the IC50 [28] was > 1000 nM and the IC50 [29] was > 1000 nM. The inhibition [30] was > 50%, the inhibition [31] was < 50% and the inhibition [32] was “Dose-Dependent Effect”. The IC50 [33] was > 1000 nM, the inhibition [34] was < 50% and the IC50 [35] was > 1000 nM. For the same molecule, the IC50 [36] was > 1000 nM, the IC50 (BaF3) was 724 nM and the IC50 [37] was < 1000 nM.
